Experimental data: PMC9214849 (Chemical Science, 2022)

Assays:
[1] = target: T1, human calcitonin1-32 (hCT) (Homo sapiens, UniProt P01258); test: AFM morphology of aggregates, hCT; type: biochemical; conditions: pure hCT 20 μM, 24 h
T1 sequence (P01258 85-116): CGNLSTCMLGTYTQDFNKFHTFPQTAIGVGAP
Method in brief: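 AFM imaging of samples taken at different time points of the ThT kinetics runs. hCT at 20 μM was incubated alone or with 5–20 μM test defensin at 37 °C. Fibril heights and lengths were measured from the images.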

[2] = target: T1, human calcitonin1-32 (hCT); test: CD secondary structure, hCT; type: biochemical; conditions: pure 20 μM, 10 mM sodium phosphate pH 7.4, 37 °C, 24–72 h, BeStSel
Method in brief: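 Aβ, hIAPP or hCT at 20 μM, alone or co-incubated with test defensin at 37 °C. Circular dichroism spectra were deconvoluted with BestSel into secondary-structure fractions, including β-structure content.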

SH-SY5Y cells [3] = test: MTT cell viability, SH-SY5Y; type: cell-based, human; conditions: pure amyloid 20 μM, 24 h
SH-SY5Y cells [4] = test: LDH cytotoxicity, SH-SY5Y; type: cell-based, human; conditions: pure amyloid 20 μM, 24 h; % of positive control
[5] = target: human islet amyloid polypeptide1-37 (hIAPP) (Homo sapiens, UniProt P10997); test: CD secondary structure, hIAPP; type: biochemical; conditions: pure 20 μM, 10 mM sodium phosphate pH 7.4, 37 °C, 24–72 h, BeStSel
Method in brief: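 Samples held 20 μM hIAPP with 0, 5 or 20 μM defensin. Circular dichroism spectra were recorded on the aggregates. Secondary-structure fractions, including β-structure content, were fitted from the spectra with BestSel.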

RIN-m5F cells [6] = test: MTT cell viability, RIN-m5F; type: cell-based, rat; conditions: pure amyloid 20 μM, 24 h
RIN-m5F cells [7] = test: LDH cytotoxicity, RIN-m5F; type: cell-based, rat; conditions: pure amyloid 20 μM, 24 h; % of positive control
Staphylococcus aureus = conditions: cited from earlier work
Escherichia coli = conditions: cited from earlier work
[8] = system: Candida albicans, Escherichia coli, Enterococcus faecalis, and Staphylococcus epidermidis; conditions: ref 41,42 (Aβ); 43 (hIAPP); 44,45 (GNNQQNY); 46 (KLVFFGAIL); cited from earlier work

human islet amyloid polypeptide1-37 (hIAPP), sequence (P10997 34-70): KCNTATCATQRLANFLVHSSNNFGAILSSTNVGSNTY

## CC[C@H](C)[C@H](NC(=O)[C@H](C)NC(=O)[C@@H](NC(=O)[C@H](CCC(N)=O)NC(=O)[C@@H]1CCCN1C(=O)[C@H](Cc1ccccc1)NC(=O)[C@@H](NC(=O)[C@H](Cc1c[nH]cn1)NC(=O)[C@H](Cc1ccccc1)NC(=O)[C@H](CCCCN)NC(=O)[C@H](CC(N)=O)NC(=O)[C@H](Cc1ccccc1)NC(=O)[C@H](CC(=O)O)NC(=O)[C@H](CCC(N)=O)NC(=O)[C@@H](NC(=O)[C@H](Cc1ccc(O)cc1)NC(=O)[C@@H](NC(=O)CNC(=O)[C@H](CC(C)C)NC(=O)[C@H](CCSC)NC(=O)[C@@H]1CSSC[C@H](N)C(=O)NCC(=O)N[C@@H](CC(N)=O)C(=O)N[C@@H](CC(C)C)C(=O)N[C@@H](CO)C(=O)N[C@@H]([C@@H](C)O)C(=O)N1)[C@@H](C)O)[C@@H](C)O)[C@@H](C)O)[C@@H](C)O)C(=O)NCC(=O)N[C@H](C(=O)NCC(=O)N[C@@H](C)C(=O)N1CCC[C@H]1C(N)=O)C(C)C [hCT]
[1]
  average height of fibrils: 16 nm
[1]; N up to 40
  average length of fibrils: 477 nm
[2]
  β-structure content: 56.4%
SH-SY5Y cells [3]
  cell viability: 67%
SH-SY5Y cells [4]
  cell toxicity: 35%

## CC[C@H](C)[C@H](NC(=O)[C@H](C)NC(=O)CNC(=O)[C@H](Cc1ccccc1)NC(=O)[C@H](CC(N)=O)NC(=O)[C@H](CC(N)=O)NC(=O)[C@H](CO)NC(=O)[C@H](CO)NC(=O)[C@H](Cc1c[nH]cn1)NC(=O)[C@@H](NC(=O)[C@H](CC(C)C)NC(=O)[C@H](Cc1ccccc1)NC(=O)[C@H](CC(N)=O)NC(=O)[C@H](C)NC(=O)[C@H](CC(C)C)NC(=O)[C@H](CCCNC(=N)N)NC(=O)[C@H](CCC(N)=O)NC(=O)[C@@H](NC(=O)[C@H](C)NC(=O)[C@@H]1CSSC[C@H](NC(=O)[C@@H](N)CCCCN)C(=O)N[C@@H](CC(N)=O)C(=O)N[C@@H]([C@@H](C)O)C(=O)N[C@@H](C)C(=O)N[C@@H]([C@@H](C)O)C(=O)N1)[C@@H](C)O)C(C)C)C(=O)N[C@@H](CC(C)C)C(=O)N[C@@H](CO)C(=O)N[C@@H](CO)C(=O)N[C@H](C(=O)N[C@@H](CC(N)=O)C(=O)N[C@H](C(=O)NCC(=O)N[C@@H](CO)C(=O)N[C@@H](CC(N)=O)C(=O)N[C@H](C(=O)N[C@@H](Cc1ccc(O)cc1)C(N)=O)[C@@H](C)O)C(C)C)[C@@H](C)O [hIAPP]
[5]
  β-structure content: 48.5%
RIN-m5F cells [6]
  cell viability: 55%
RIN-m5F cells [7]
  cell toxicity: 25%
Staphylococcus aureus
  bacteria growth: hinder Staphylococcus aureus and Escherichia coli bacteria growth
Escherichia coli
  bacteria growth: hinder Staphylococcus aureus and Escherichia coli bacteria growth
[8]
  antibacterial and antifungal activities: antibacterial and antifungal activities

## GNNQQNY
[8]
  antibacterial and antifungal activities: antibacterial and antifungal activities

## KLVFFGAIL
[8]
  antibacterial and antifungal activities: antibacterial and antifungal activities
